Paper PMC3115441 (Chemical biology & drug design, 2011)

Tests used:
[1] = tested on: PCP site of the NMDA receptor complex; test: [3H]; type: binding, rat
In short: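 Washed rat forebrain homogenate (30 ug/mL protein) in 10 mM HEPES, pH 7.4, with 1 nM (+)-[3H]MK-801, 100 uM glutamate, 30 uM glycine and varied competitor concentrations. Nonspecific binding was set with 30 uM (+)-MK-801. Incubation ran 2 h at room temperature, then vacuum filtration onto GF/B filters, three buffer washes and scintillation counting.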

Serotonin 2A (5-HT2A) = Serotonin 2A (5-HT2A) (Homo sapiens, UniProt P28223); test: NIMH-PDSP radioligand binding, 5-HT2A; details: read-out: 5HT2A binding affinity; Human Cloned, hot ligand Ketanserin
Sequence of Serotonin 2A (5-HT2A) (P28223 whole entry): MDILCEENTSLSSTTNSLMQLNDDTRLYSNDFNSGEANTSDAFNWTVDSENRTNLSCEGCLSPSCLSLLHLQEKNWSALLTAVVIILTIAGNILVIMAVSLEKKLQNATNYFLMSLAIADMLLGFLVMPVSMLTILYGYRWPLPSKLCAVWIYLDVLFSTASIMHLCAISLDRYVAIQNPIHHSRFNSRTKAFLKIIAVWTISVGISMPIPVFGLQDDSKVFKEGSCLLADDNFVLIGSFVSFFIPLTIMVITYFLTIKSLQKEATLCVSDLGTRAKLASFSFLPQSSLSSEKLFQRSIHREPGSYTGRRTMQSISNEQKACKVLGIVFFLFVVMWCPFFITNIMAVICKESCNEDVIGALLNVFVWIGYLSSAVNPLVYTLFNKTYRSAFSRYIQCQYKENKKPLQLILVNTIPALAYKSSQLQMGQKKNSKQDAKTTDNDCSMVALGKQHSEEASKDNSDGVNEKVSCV

Dopamine 1 (D1) = Dopamine 1 (D1) (Homo sapiens, UniProt P21728); test: NIMH-PDSP radioligand binding, D1; details: read-out: D1 binding affinity; Human Cloned, hot ligand SCH23390
Sequence of Dopamine 1 (D1) (P21728 whole entry): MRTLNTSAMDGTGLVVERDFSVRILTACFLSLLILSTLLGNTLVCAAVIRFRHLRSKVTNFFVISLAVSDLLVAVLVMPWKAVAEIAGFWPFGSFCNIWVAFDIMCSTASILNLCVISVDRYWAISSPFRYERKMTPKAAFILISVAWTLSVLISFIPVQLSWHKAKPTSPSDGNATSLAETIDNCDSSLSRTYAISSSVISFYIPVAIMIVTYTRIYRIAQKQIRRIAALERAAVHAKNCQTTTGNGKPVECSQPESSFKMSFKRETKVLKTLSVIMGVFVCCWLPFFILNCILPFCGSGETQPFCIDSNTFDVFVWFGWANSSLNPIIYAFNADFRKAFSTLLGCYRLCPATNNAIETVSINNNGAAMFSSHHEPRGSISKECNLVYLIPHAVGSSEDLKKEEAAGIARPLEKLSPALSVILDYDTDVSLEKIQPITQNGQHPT

Dopamine 2 (D2) = Dopamine 2 (D2) (Homo sapiens, UniProt P14416); test: NIMH-PDSP radioligand binding, D2; details: read-out: D2 binding affinity; Human Cloned, hot ligand N-Methylspiperone
Sequence of Dopamine 2 (D2) (P14416 whole entry): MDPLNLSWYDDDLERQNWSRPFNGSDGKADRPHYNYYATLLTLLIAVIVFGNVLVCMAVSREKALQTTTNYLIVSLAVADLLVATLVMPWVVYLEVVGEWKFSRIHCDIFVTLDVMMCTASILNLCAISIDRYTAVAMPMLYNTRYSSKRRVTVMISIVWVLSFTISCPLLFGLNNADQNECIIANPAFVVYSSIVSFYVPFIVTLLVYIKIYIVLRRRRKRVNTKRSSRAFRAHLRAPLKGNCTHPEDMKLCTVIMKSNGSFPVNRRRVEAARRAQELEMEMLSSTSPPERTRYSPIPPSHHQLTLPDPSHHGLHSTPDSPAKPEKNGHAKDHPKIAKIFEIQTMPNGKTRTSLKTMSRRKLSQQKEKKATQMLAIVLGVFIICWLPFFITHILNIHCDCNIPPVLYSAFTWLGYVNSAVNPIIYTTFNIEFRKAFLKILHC

[2] = target: Dopamine Transporter (DAT) (Homo sapiens, UniProt Q01959); test: NIMH-PDSP radioligand binding, DAT; details: read-out: DAT binding affinity; Human Cloned, hot ligand WIN35428
Sequence of Dopamine Transporter (DAT) (Q01959 whole entry): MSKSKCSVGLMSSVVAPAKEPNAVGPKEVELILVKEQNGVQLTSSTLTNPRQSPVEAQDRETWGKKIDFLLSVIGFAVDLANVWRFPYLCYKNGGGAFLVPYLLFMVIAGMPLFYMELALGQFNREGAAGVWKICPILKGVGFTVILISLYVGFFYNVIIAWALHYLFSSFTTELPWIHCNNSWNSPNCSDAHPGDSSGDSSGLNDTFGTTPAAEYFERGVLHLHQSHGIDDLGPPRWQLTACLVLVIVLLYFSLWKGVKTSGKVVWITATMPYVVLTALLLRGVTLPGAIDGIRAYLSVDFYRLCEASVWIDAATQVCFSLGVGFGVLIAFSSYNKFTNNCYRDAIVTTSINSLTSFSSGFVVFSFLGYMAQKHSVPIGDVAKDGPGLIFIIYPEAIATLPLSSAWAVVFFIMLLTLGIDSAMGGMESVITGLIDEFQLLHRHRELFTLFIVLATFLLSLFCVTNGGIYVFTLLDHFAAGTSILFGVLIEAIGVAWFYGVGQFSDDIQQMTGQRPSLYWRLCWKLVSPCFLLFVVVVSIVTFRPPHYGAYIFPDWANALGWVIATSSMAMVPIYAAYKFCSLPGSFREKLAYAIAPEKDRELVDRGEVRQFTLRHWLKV

[3] = target: κ- opioid receptors (KOR) (Rattus norvegicus, UniProt P34975); test: NIMH-PDSP radioligand binding, KOR; details: read-out: KOR binding affinity; Rat Cloned, hot ligand U69593
Sequence of κ- opioid receptors (KOR) (P34975 whole entry): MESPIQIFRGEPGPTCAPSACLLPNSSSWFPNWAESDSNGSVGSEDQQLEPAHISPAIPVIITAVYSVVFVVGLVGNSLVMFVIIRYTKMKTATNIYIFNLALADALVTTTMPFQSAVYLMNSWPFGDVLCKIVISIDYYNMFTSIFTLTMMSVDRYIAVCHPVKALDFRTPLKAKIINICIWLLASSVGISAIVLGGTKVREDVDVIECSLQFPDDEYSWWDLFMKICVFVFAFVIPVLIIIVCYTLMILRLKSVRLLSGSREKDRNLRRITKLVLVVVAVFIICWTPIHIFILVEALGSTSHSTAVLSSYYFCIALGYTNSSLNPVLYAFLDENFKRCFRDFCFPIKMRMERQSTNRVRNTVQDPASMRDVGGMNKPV

[4] = target: μ- opioid receptors (MOR) (Homo sapiens, UniProt P35372); test: NIMH-PDSP radioligand binding, MOR; details: read-out: MOR binding affinity; Human Cloned, hot ligand DAMGO
Sequence of μ- opioid receptors (MOR) (P35372 whole entry): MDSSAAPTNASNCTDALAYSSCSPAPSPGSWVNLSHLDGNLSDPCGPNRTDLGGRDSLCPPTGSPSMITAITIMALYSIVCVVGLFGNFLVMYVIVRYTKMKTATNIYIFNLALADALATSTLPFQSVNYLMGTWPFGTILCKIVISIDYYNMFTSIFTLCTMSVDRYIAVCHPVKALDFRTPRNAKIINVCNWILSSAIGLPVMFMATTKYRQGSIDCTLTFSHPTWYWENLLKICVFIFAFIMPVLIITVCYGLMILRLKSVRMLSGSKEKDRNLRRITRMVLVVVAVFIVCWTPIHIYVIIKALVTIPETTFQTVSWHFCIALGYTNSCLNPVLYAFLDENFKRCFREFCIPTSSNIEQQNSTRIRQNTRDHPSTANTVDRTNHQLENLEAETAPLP

[5] = target: Norepinephrine Transporter (NET) (Homo sapiens, UniProt P23975); test: NIMH-PDSP radioligand binding, NET; details: read-out: NET binding affinity; Human Cloned, hot ligand Nisoxetine
Sequence of Norepinephrine Transporter (NET) (P23975 whole entry): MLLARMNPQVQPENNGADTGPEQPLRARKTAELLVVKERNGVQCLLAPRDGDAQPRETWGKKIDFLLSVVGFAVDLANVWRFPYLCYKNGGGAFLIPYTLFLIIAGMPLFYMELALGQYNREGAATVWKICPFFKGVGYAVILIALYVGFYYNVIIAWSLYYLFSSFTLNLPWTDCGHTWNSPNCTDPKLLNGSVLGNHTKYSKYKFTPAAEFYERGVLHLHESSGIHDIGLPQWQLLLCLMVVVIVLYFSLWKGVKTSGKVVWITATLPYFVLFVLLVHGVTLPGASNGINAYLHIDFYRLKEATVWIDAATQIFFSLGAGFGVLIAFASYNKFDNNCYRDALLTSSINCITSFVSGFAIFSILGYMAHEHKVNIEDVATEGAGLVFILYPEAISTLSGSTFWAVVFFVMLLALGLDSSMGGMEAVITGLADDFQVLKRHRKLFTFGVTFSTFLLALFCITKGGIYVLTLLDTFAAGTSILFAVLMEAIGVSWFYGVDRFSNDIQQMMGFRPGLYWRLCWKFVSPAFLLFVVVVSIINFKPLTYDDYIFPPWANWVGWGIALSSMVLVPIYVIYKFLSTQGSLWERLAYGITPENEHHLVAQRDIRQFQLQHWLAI

[6] = target: Serotonin Transporter (SERT) (Homo sapiens, UniProt P31645); test: NIMH-PDSP radioligand binding, SERT; details: read-out: SERT binding affinity; Human Cloned, hot ligand Citalopram
Sequence of Serotonin Transporter (SERT) (P31645 whole entry): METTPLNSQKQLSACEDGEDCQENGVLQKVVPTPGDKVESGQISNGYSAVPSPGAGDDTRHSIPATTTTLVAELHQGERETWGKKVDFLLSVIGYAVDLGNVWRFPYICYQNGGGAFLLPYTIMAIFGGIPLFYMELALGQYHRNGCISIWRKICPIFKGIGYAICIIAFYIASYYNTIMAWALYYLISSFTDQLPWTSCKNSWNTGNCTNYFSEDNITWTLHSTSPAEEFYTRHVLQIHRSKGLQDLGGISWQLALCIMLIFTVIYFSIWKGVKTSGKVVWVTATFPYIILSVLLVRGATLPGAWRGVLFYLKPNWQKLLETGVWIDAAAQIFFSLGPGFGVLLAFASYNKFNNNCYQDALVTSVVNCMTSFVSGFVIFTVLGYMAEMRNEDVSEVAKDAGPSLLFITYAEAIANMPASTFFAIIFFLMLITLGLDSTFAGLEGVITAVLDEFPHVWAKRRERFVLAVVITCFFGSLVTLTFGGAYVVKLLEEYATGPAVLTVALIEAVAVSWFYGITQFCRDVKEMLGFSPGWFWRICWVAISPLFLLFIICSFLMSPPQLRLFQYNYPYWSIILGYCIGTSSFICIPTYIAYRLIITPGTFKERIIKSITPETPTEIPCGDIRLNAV

Sigma1 = Sigma1 (Rattus norvegicus, UniProt Q9R0C9); test: NIMH-PDSP radioligand binding, Sigma-1; details: read-out: Sigma 1 binding affinity; Rat Brain, hot ligand Pentazocine(+)
Sequence of Sigma1 (Q9R0C9 whole entry): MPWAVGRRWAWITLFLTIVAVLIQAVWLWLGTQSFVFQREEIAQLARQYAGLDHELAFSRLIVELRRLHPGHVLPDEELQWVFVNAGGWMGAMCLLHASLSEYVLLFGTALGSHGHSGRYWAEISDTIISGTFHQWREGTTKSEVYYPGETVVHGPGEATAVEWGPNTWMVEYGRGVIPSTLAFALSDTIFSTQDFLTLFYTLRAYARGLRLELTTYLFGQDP

Sigma2 = target: T1, Sigma2 (Rattus norvegicus, UniProt Q5U3Y7); test: NIMH-PDSP radioligand binding, Sigma-2; details: read-out: Sigma 2 binding affinity; Rat C12, hot ligand DTG
T1 sequence (Q5U3Y7 1-176): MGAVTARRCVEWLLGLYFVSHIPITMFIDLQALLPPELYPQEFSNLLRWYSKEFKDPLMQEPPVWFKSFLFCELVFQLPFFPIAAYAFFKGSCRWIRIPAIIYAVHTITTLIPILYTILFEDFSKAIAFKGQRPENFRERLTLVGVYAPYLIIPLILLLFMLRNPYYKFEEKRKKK

MES-induced seizures [7] = test: Maximal electroshock; type: in vivo, mice; details: for MES (30) N/F, animals active over tested: 30 mg/kg i.p.; for MES (100) N/F, animals active over tested: 100 mg/kg i.p.
In short: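 Mice received test compound i.p. at 30, 100 or 300 mg/kg in 0.01 ml/g and were tested at various intervals after dosing. Corneal electrodes primed with 0.5% tetracaine HCl electrolyte delivered 60 Hz alternating current, 50 mA, for 0.2 s. An animal counted as protected when the hindlimb tonic extensor component was abolished. Results are scored as animals protected over tested.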

[8] = tested on: Metrazol-induced clonic seizures; test: Subcutaneous Metrazol seizure threshold test; type: in vivo, mice; details: for scMET (30) N/F, animals active over tested: 30 mg/kg; for scMET (100) N/F, animals active over tested: 100 mg/kg
mice = test: Acute toxicity, minimal motor impairment; type: in vivo; details: for TOX (30) N/F, animals toxic over tested: 30 mg/kg
6HZ = 6HZ test; type: in vivo; details: 50 mg/kg, 0.5 h
MES-induced seizures [9] = test: Anticonvulsant protection test in rats; type: in vivo; details: 30 mg/kg
In short: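 Rats were dosed orally at 30 mg/kg in 0.04 ml/10 g. Corneal electrodes primed with 0.5% tetracaine HCl electrolyte delivered 60 Hz alternating current, 150 mA, for 0.2 s. Protection meant abolition of the hindlimb tonic extensor component of the seizure.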

rats = test: Acute toxicity, minimal motor impairment in rats; type: in vivo; details: 30 mg/kg
[10] = tested on: PCP site of the NMDA receptor complex; details: ref [39], [40]; cited from earlier work

Fc1ccc(C2(NCCN3CCCCC3)CC3CCC2C3)cc1 (stereo not shown) [Compound 5b]
affinity for NMDA (in words) [1]: did not exhibit significant affinity | Ki (Serotonin 2A (5-HT2A)): 8.82 µM | Ki (Dopamine 1 (D1)): > 10 µM | Ki (Dopamine 2 (D2)): > 10 µM | Ki [2]: 1.23 µM | Ki [3]: 3.55 µM | Ki [4]: > 10 µM | Ki [5]: > 10 µM | Ki [6]: > 10 µM | Ki (Sigma1): > 10 µM | Ki (Sigma2): > 10 µM | MES (30) N/F, animals active over tested (MES-induced seizures [7]; 0.5 h): 0/1 0/1 | MES (30) N/F, animals active over tested (MES-induced seizures [7]; 4.0 h): 0/1 0/1 | MES (100) N/F, animals active over tested (MES-induced seizures [7]; 0.5 h): 2/3 | MES (100) N/F, animals active over tested (MES-induced seizures [7]; 4.0 h): 0/3 | MES neuroprotective activity (in words) (MES-induced seizures [7]; mouse, in vivo): displayed MES neuroprotective activity | scMET (30) N/F, animals active over tested ([8]; 0.5 h): 0/1 0/1 | scMET (30) N/F, animals active over tested ([8]; 4.0 h): 0/1 0/1 | scMET (100) N/F, animals active over tested ([8]; 0.5 h): 0/1 0/1 | scMET (100) N/F, animals active over tested ([8]; 4.0 h): 0/1 0/1 | TOX comments (mice; 50 mg/kg, 0.25 h): Clonic seizures | TOX comments (mice; 100 mg/kg, 0.5 h): Clonic seizures | TOX comments (mice; 300 mg/kg, 0.5 h): Death | TOX (30) N/F, animals toxic over tested (mice; rotorod, 0.5 h): 0/4 | TOX (30) N/F, animals toxic over tested (mice; rotorod, 4.0 h): 0/2 | TOX (65) N/F, animals toxic over tested (mice; rotorod, 65 mg/kg, 0.5 h): 2/4 | TOX (100) N/F, animals toxic over tested (mice; rotorod, 100 mg/kg, 0.5 h): 3/8 | TOX (100) N/F, animals toxic over tested (mice; rotorod, 100 mg/kg, 4.0 h): 0/4 | TOX (300) N/F, animals toxic over tested (mice; rotorod, 300 mg/kg, 0.5 h): 4/4 / | 6HZ (50), animals active over tested (6HZ): 0/4 | protection in rats (in words) (MES-induced seizures [9]): did not display any protection | toxicity in rats (in words) (rats): did not display any protection or toxicity

Fc1ccc(C2(NCCN3CCCC3)CC3CCC2C3)cc1 (stereo not shown) [Compound 5f]
% inhibition of 1 nM [3H] (+)-MK-801 ([1]; compound at 10 μM (10,000 nM)): greater than 90% | IC50 ([1]; rat forebrain homogenate, 1 nM (+)-[3H]MK-801): 8.66 ± 2.56 µM | Ki ([1]; read-out: NMDA affinity Ki, calculated by Cheng and Prusoff equation): 5.82 µM | Ki (Serotonin 2A (5-HT2A)): > 10 µM | Ki (Dopamine 1 (D1)): > 10 µM | Ki (Dopamine 2 (D2)): > 10 µM | Ki [2]: 0.226 µM | Ki [3]: 2.11 µM | Ki [4]: > 10 µM | Ki [5]: > 10 µM | Ki [6]: 4.61 µM | Ki (Sigma1): > 10 µM | Ki (Sigma2): > 10 µM | MES (30) N/F, animals active over tested (MES-induced seizures [7]; 0.5 h): 0/1 0/1 | MES (30) N/F, animals active over tested (MES-induced seizures [7]; 4.0 h): 0/1 0/1 | MES (100) N/F, animals active over tested (MES-induced seizures [7]; 0.5 h): 1/3 | MES (100) N/F, animals active over tested (MES-induced seizures [7]; 4.0 h): 0/1 | scMET (30) N/F, animals active over tested ([8]; 0.5 h): 0/1 0/1 | scMET (30) N/F, animals active over tested ([8]; 4.0 h): 0/1 0/1 | scMET (100) N/F, animals active over tested ([8]; 0.5 h): 0/1 0/1 | scMET (100) N/F, animals active over tested ([8]; 4.0 h): 0/1 0/1 | TOX comments (mice; 100 mg/kg, 0.5 h): Clonic seizures | TOX comments (mice; 300 mg/kg, 0.5 h): Death | TOX (30) N/F, animals toxic over tested (mice; rotorod, 0.5 h): 0/4 | TOX (30) N/F, animals toxic over tested (mice; rotorod, 4.0 h): 0/2 | TOX (100) N/F, animals toxic over tested (mice; rotorod, 100 mg/kg, 0.5 h): 5/8 | TOX (100) N/F, animals toxic over tested (mice; rotorod, 100 mg/kg, 4.0 h): 0/4 | TOX (300) N/F, animals toxic over tested (mice; rotorod, 300 mg/kg, 0.5 h): 4/4 /

CN1CC[C@@]23CCCC[C@@H]2[C@@H]1Cc1ccc(O)cc13 [DX, dextrophan]
activity / affinity at NMDA (in words) [10]: μM affinity
